High-throughput results deposited in PubChem by Broad Institute.
A selection: hits, their analogues and other compounds. The true share with any hit is near 3.5%.
esBAF inh: blocks esBAF chromatin remodeling in mouse ES cells; hit rate 2% among 350,000; AID 602393; Bmi1-luciferase knock-in reporter, 24 h; 100% = twice the neutral-well signal; reporter increase, % at 12.5 µM; in the data active = activation above about 40%; inconclusive = no clear call, values can overlap the other calls;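 note: a rise in the Bmi1 reporter signal indicates esBAF inhibition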
Env fusion inh: inhibitors of HIV Env-mediated cell fusion | inhibition, % at 12.3 µM | HeLa-JRFL Env/CEM21 cell fusion, luciferase | hit rate 1.1% among 360,000 | AID 651610;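 active = mean replicate inhibition score of at least 50 and every replicate individually at or above 50; inconclusive = only one of the two criteria met; inactive = mean below 50 and not all replicates reaching 50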
MITF act: activators of MITF-driven TRPM1 promoter activity in SK-MEL-5 cells; SK-MEL-5 TRPM1-promoter luciferase, 24 h; % of positive control, neutral wells = 0; hit rate 0.75% among 300,000; activation, % at 12.5 µM; AID 588334;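 active = mean activation of at least 80% with every replicate also reaching 80%; inconclusive = mean reaches 80% but some replicate falls short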
Cneo AK release: Cryptococcus neoformans lysis via adenylate kinase release | C. neoformans lysis, adenylate kinase release luminescence, 4 h; normalised: neutral wells 0, clomiphene wells 100 | lysis activity, % at 15 µM | hit rate 0.2% among 360,000 | AID 651654;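 active = mean lysis activity across replicates of at least 80%, whatever share of replicates individually reach that level; inactive = mean lysis activity below 80%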
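Material: C. neoformans cells | Amount: Yeast cell density of 5 × 10^6 cells/mL | Medium: Fresh YPD growth medium | Dosing: Single dose | Times: Static 4 h at 37 °C with compound, 1 h detection | Detection: AK luminescence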
Wnt bcat act: Wnt/beta-catenin pathway activation; hit rate 1.2% among 300,000; activation, % at 9.35 µM; Wnt/beta-catenin reporter cell assay, activator, plate reader; in the data active = activation above about 30%, passing the limit was not always enough; inconclusive = no clear call, values can overlap the other calls
ERAP1 inh: ERAP1 (human) enzyme inhibition; recombinant ERAP1, Leu-AMC fluorescence, 60 min; inhibition, % at 10.7 µM; hit rate 0.15% among 340,000; Q9NZ08; AID 652197;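 active = mean replicate inhibition of at least 30%, or all replicates individually reaching that 30% level; inactive = mean below 30% and not every replicate reaching it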
Target sequence (Q9NZ08 whole entry, looked up): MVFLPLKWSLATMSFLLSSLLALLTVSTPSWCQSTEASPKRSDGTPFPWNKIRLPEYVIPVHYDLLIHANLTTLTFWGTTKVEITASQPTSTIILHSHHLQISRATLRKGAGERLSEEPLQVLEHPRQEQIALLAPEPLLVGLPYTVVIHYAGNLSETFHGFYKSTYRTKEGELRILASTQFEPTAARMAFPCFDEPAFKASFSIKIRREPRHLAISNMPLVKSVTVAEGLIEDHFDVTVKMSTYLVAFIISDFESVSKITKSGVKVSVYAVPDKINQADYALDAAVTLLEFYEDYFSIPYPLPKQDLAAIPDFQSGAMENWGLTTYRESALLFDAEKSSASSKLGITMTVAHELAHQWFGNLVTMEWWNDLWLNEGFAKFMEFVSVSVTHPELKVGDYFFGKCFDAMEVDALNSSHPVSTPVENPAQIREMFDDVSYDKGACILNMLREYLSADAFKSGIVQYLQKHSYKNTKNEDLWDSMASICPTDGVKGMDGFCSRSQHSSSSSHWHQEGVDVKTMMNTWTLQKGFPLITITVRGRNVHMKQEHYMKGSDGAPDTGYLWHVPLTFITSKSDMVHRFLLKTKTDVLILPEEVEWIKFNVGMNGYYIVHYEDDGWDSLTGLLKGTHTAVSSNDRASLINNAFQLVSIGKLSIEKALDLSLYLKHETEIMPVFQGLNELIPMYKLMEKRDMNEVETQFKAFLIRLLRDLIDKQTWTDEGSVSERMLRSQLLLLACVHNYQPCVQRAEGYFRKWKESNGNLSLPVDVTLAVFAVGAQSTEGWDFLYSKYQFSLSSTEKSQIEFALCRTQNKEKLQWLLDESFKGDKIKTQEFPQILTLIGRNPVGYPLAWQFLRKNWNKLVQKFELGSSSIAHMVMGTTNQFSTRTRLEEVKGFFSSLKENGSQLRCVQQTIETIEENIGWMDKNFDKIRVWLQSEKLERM
A number is an active result; [ ] = remark or other dose.

What do the screens show for `C[C@H]1CN([C@@H](C)CO)C(=O)c2cc(NC(=O)Nc3ccccc3)ccc2O[C@H]1CN(C)S(=O)(=O)c1cn(C)cn1`?
esBAF inh: inactive; Env fusion inh: inactive; Cneo AK release: inactive; ERAP1 inh: inactive

What do the screens show for `COc1cccc(-c2cnc3c(c2)C(=O)N([C@H](C)CO)C[C@H](C)[C@H](CN(C)C(C)=O)O3)c1`?
esBAF inh: inactive; Env fusion inh: inactive; Cneo AK release: inactive; ERAP1 inh: inactive

Results for O=C(NC1CCN(Cc2ccccc2)CC1)c1ccc(Cn2c(=S)[nH]c3ccc(N4CCOCC4)cc3c2=O)cc1 ?
esBAF inh: inactive; Env fusion inh: inactive; MITF act: 81; Cneo AK release: inactive; Wnt bcat act: inactive; ERAP1 inh: inactive

What do the screens show for `Cn1c(-n2c(-c3ccco3)nc3ccccc3c2=O)nc2ccccc21`?
esBAF inh: 49; MITF act: inactive; Cneo AK release: inactive; Wnt bcat act: inactive

What do the screens show for `COc1ccc(NC(=O)CSc2ccccn2)c([N+](=O)[O-])c1`?
esBAF inh: inconclusive; Env fusion inh: inactive; Cneo AK release: inactive; Wnt bcat act: 39; ERAP1 inh: inactive

How did O=C(Nc1cccc(Cl)c1)c1cnc[nH]1 do in these assays?
esBAF inh: 58; Env fusion inh: inactive; MITF act: inactive; Cneo AK release: inactive; Wnt bcat act: inactive; ERAP1 inh: inactive

How did C[C@H]1CN([C@@H](C)CO)C(=O)c2cc(C#CC3CC3)cnc2O[C@H]1CN(C)Cc1ccccc1C(=O)O do in these assays?
esBAF inh: inactive; Env fusion inh: inactive; Cneo AK release: inactive; ERAP1 inh: inactive

How did CCC1CCCCN1CCCNC(=O)c1ccc2nc(N3CCCCC3)sc2c1 (centres undefined) do in these assays?
esBAF inh: inconclusive; Env fusion inh: inactive; MITF act: inconclusive; Cneo AK release: inactive; Wnt bcat act: inactive; ERAP1 inh: inactive

What do the screens show for `CNC[C@H]1OCCCC[C@@H](C)Oc2ccc(NS(C)(=O)=O)cc2C(=O)N([C@@H](C)CO)C[C@@H]1C`?
esBAF inh: inactive; Env fusion inh: inactive; Cneo AK release: inactive; ERAP1 inh: inactive

What do the screens show for `O=C(NCCc1ccc(Cl)cc1)c1ccc2c(c1)OCCO2`?
esBAF inh: inactive; Env fusion inh: inactive; Cneo AK release: inactive; Wnt bcat act: inactive; ERAP1 inh: inactive

How did O=C(Cc1ccccc1)Nc1nc2ccccc2s1 do in these assays?
esBAF inh: 49.9; MITF act: inconclusive; Cneo AK release: inactive; Wnt bcat act: inactive

What do the screens show for `CC(C)COc1ccc(CNC(=S)NCc2ccccc2)cc1`?
esBAF inh: inactive; Env fusion inh: inactive; MITF act: inactive; Cneo AK release: 182

How did Cc1ccc(CN(C)C(=O)c2cc(COc3ccc(F)cc3Cl)on2)o1 do in these assays?
esBAF inh: 60; Env fusion inh: inactive; MITF act: inactive; Cneo AK release: inactive; Wnt bcat act: inactive; ERAP1 inh: inactive

Results for CN1CCN(/N=C/c2ccc(Br)cc2)CC1 ?
esBAF inh: inactive; Env fusion inh: inactive; MITF act: 94.7; Cneo AK release: inactive; Wnt bcat act: inactive; ERAP1 inh: inactive

How did C[C@@H]1CCCCO[C@H](CN(C)C(=O)Nc2ccc(F)cc2)[C@@H](C)CN([C@@H](C)CO)C(=O)c2cc(NC(=O)c3ccccc3)ccc2O1 do in these assays?
esBAF inh: inactive; Env fusion inh: inactive; Cneo AK release: inactive; ERAP1 inh: inactive

What do the screens show for `CCOC(=O)c1ccc(NC(=O)O[C@H]2[C@H](OC(=O)Nc3ccc4c(c3)OCO4)[C@@H](OC(=O)Nc3ccc4c(c3)OCO4)[C@@H](OC)O[C@@H]2CO)cc1`?
Env fusion inh: inactive; Cneo AK release: inactive; ERAP1 inh: inactive

Results for C/C(=N\Nc1ccc([N+](=O)[O-])cc1)c1ccc(N)cc1 ?
esBAF inh: inactive; MITF act: inactive; Cneo AK release: inactive; Wnt bcat act: inactive; ERAP1 inh: inactive

Results for C[C@@H]1CN([C@@H](C)CO)C(=O)c2cc(NS(=O)(=O)c3ccc(F)cc3)ccc2O[C@@H]1CN(C)Cc1ccccc1 ?
esBAF inh: inactive; Env fusion inh: inactive; Cneo AK release: inactive; ERAP1 inh: inactive

What do the screens show for `CC(C)Cc1ccc(-c2cc3nc(NCCOc4ccccc4)ccn3n2)cc1`?
esBAF inh: 58; Env fusion inh: inactive; Cneo AK release: inactive; Wnt bcat act: inactive; ERAP1 inh: inactive

What do the screens show for `CCN1C(=O)c2cccc3cccc1c23`?
esBAF inh: inactive; MITF act: inactive; Cneo AK release: inactive; Wnt bcat act: inactive; ERAP1 inh: 44

How did CCOC(=O)c1cnc2c(c(C)nn2C)c1Oc1cc(Cl)cc(Cl)c1 do in these assays?
esBAF inh: inactive; Env fusion inh: inactive; MITF act: inactive; Wnt bcat act: inactive; ERAP1 inh: inactive

Results for O=C(CNC(=O)c1ccc(F)cc1)c1ccc(Cl)cc1 ?
esBAF inh: 53; Env fusion inh: inactive; MITF act: inactive; Cneo AK release: inactive; Wnt bcat act: inactive; ERAP1 inh: inactive

Results for C[C@@H]1CN([C@H](C)CO)C(=O)Cc2cc(NC(=O)CCCCCC(=O)Nc3ccccc3N)ccc2O[C@H]1CN(C)CC1CCCCC1 ?
esBAF inh: inactive; Env fusion inh: inactive; Cneo AK release: inactive; ERAP1 inh: inactive

What do the screens show for `C[C@@H]1CCCCO[C@H](CN(C)Cc2ccc(C(F)(F)F)cc2)[C@H](C)CN([C@@H](C)CO)C(=O)c2cc(NC(=O)Nc3ccc(F)cc3)ccc2O1`?
esBAF inh: inactive; Env fusion inh: inactive; Cneo AK release: inactive; ERAP1 inh: inactive

How did CC(=O)c1ccc(-c2cnc3c(NC=O)cc(-c4ccccc4Oc4ccccc4)cn23)cc1 do in these assays?
esBAF inh: inactive; Env fusion inh: 56.5; Cneo AK release: inactive; Wnt bcat act: inactive; ERAP1 inh: inactive

Results for Cc1ccccc1OCc1nc2ccccc2c(=O)n1N ?
esBAF inh: inactive; Cneo AK release: inactive; Wnt bcat act: inactive

How did CC(C)CSc1nnc2c(n1)[nH]c1ccccc12 do in these assays?
Env fusion inh: inactive; MITF act: inactive; Wnt bcat act: 50

Results for COc1ccc(-c2nnc(SCC(C)C)o2)cc1 ?
Env fusion inh: inactive; MITF act: inactive; Cneo AK release: inactive; Wnt bcat act: 42; ERAP1 inh: inactive

Results for CO[C@H]1CC[C@H]2CCN(C)C(=O)C[C@@H](c3ccccc3)CN(C)C(=O)c3cc(C#N)ccc3OC[C@H]1O2 ?
esBAF inh: inactive; Env fusion inh: inactive; Cneo AK release: inactive; ERAP1 inh: inactive

Results for COc1ccc(S(=O)(=O)Nc2ccc3c(c2)C(=O)N([C@@H](C)CO)C[C@H](C)[C@@H](CN(C)C(=O)Nc2ccc(F)cc2)OCCCC[C@@H](C)O3)cc1 ?
esBAF inh: inactive; Env fusion inh: inactive; Cneo AK release: inactive; ERAP1 inh: inactive

Results for COc1cccc(CN(Cc2ccco2)S(=O)(=O)c2ccc(S(=O)(=O)NCc3ccccc3)cc2)c1OC ?
esBAF inh: inactive; Env fusion inh: inconclusive; MITF act: inactive; Cneo AK release: inactive

Results for CC1CCCC(NC(=O)COC(=O)c2cc3ccccc3oc2=O)C1C (centres undefined) ?
esBAF inh: 68; MITF act: inactive; Cneo AK release: inactive; Wnt bcat act: inactive; ERAP1 inh: inactive
